Measured values as given in ChEMBL document CHEMBL4017537, “Discovery of a Potent and Specific M. tuberculosis Leucyl-tRNA Synthetase Inhibitor: (S)-3-(Aminomethyl)-4-chloro-7-(2-hydroxyethoxy)benzo[c][1,2]oxaborol-1(3H)-ol (GSK656)” (J Med Chem, 2017).
Values after ≈ are worked out from the molar mass of the structure shown.

Experiments:
[1] = target: T1, Leucine--tRNA ligase, mitochondrial (Homo sapiens, UniProt Q15031); assay: Inhibition of human N-terminal 6His-tagged mitochondrial LeuRS expressed in Escherichia coli BL21(DE3) assessed as L-[14C]leucine incorporation in to Escherichia coli tRNA after 20 mins by liquid scintillation counting analysis
T1 sequence (Q15031 whole entry): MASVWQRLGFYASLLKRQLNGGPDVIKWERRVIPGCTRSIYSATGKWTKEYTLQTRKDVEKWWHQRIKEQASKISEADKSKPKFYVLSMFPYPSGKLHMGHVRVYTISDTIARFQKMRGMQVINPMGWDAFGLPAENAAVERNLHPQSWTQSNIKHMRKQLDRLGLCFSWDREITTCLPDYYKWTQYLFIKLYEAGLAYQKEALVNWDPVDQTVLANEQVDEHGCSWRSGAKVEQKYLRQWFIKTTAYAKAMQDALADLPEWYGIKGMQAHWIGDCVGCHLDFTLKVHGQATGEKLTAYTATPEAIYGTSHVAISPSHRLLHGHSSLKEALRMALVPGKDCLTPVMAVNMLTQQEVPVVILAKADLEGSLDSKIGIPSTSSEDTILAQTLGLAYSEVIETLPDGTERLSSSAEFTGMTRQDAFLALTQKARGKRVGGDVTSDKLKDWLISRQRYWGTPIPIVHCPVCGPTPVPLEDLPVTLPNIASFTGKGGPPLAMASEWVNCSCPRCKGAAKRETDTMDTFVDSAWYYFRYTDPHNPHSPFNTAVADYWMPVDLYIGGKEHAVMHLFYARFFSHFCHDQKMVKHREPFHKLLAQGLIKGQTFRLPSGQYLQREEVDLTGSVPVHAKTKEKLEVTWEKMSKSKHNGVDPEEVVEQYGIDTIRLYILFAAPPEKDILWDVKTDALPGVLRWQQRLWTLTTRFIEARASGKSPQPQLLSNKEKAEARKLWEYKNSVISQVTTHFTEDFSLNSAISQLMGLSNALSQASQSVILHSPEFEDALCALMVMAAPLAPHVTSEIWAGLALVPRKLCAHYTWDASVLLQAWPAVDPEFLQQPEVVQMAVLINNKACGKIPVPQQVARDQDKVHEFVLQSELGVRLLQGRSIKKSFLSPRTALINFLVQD
Procedure, shortened: (§1)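 N-terminal His6-tagged LeuRS expressed in E. coli BL21(DE3), codon-optimized. 50 mM HEPES-KOH pH 8.0, 30 mM MgCl2, 30 mM KCl, 13 μM L-[14C]leucine, 15 μM tRNA (E. coli total; brewer's yeast for human cytoplasmic enzyme), 0.02% BSA, 1 mM DTT, 30 °C. Inhibitor preincubated 20 min, started with 4 mM ATP, TCA-quenched after 7 min, filtered, scintillation counted; four-parameter logistic IC50.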

[2] = Volume of distribution at steady state in CD-1 mouse at 5 mg/kg, iv after 24 hrs by LC-MS/MS analysis; assay type: ADME, organism-based; settings: in vivo, read-out: Vdss
[3] = system: Mycobacterium tuberculosis; assay: Antimicrobial activity against Mycobacterium tuberculosis H37Rv; assay type: functional
[4] = system: cytoplasmic LeuRS; assay: Selectivity index, ratio of EC50 for inhibition of cytoplasmic LeuRS in HepG2 cells assessed as reduction in protein synthesis to MIC for Mycobacterium tuberculosis H37Rv; assay type: toxicity, cell-based; settings: human, read-out: Selectivity Index
Procedure, shortened: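 Ratio of HepG2 protein-synthesis EC50 to MIC against M. tuberculosis H37Rv.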

[5] = Half life in CD-1 mouse at 5 mg/kg, iv after 24 hrs by LC-MS/MS analysis; assay type: ADME, organism-based; settings: in vivo
[6] = AUC (0 to 24 hrs) in CD-1 mouse at 5 mg/kg administered via oral gavage by LC-MS/MS analysis; assay type: ADME, organism-based; design: time < 24 hr, dose 5 mg/kg, route oral; settings: in vivo
[7] = system: Mus musculus; assay: Dose normalized AUC (0 to infinity) in CD-1 mouse at 5 mg/kg, iv after 24 hrs by LC-MS/MS analysis; assay type: ADME, organism-based; settings: in vivo
[8] = Tmax in CD-1 mouse at 5 mg/kg administered via oral gavage after 24 hrs by LC-MS/MS analysis; assay type: ADME, organism-based; settings: in vivo
[9] = Cmax in CD-1 mouse at 5 mg/kg administered via oral gavage after 24 hrs by LC-MS/MS analysis; assay type: ADME, organism-based; design: dose 5 mg/kg, route oral; settings: in vivo
[10] = system: HepG2; assay: Cytotoxicity against human HepG2 cells assessed as reduction in cell viability after 48 hrs by CellTiter-Glo assay; assay type: cell-based; settings: HepG2, 48 h
Procedure, shortened: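 HepG2 cells seeded at 10 000/well in EMEM with 5% FCS and 2 mM glutamine. After 24 h, ten 1:2 serial compound dilutions (0.5% DMSO final) added in duplicate for 48 h. Read-out by CellTiter-Glo luminescence per table footnote; the method text also describes resazurin fluorescence (ex 515/em 590 nm). Sigmoidal variable-slope fit.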

[11] = target: T2, Leucine--tRNA ligase, cytoplasmic (Homo sapiens, UniProt Q9P2J5); assay: Inhibition of cytoplasmic LeuRS in human HepG2 cells assessed as reduction in protein synthesis preincubated for 48 hrs followed by L-[14C]leucine addition measured after 3 hrs by liquid scintillation counting analysis; assay type: cell-based
Procedure, shortened: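 HepG2 cells in DMEM/10% FCS, 3000 cells/well, exposed to compound dilutions (0.5% DMSO final) for 48 h at 37 °C. Medium then replaced with fresh medium containing 0.5 μCi L-[14C]leucine and the same compound levels for 3 h. Cells trypsinised, precipitated in ice-cold 20% TCA, filtered, washed, scintillation counted; curve-fit EC50; mean of at least duplicates.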

[12] = Clearance in CD-1 mouse at 5 mg/kg, iv after 24 hrs by LC-MS/MS analysis; assay type: ADME, organism-based; settings: in vivo
[13] = system: Mus musculus; assay: Dose normalized AUC (0 to 24 hrs) in CD-1 mouse at 5 mg/kg administered via oral gavage by LC-MS/MS analysis; assay type: ADME, organism-based; settings: in vivo
[14] = Oral bioavailability in CD-1 mouse at 5 mg/kg administered via gavage after 24 hrs by LC-MS/MS analysis; assay type: ADME, organism-based; settings: in vivo
[15] = system: Mycobacterium tuberculosis; assay: Antimicrobial activity against Mycobacterium tuberculosis H37Rv infected in C57BL/6J mouse assessed as 2 log reduction in bacterial load in lungs administered qd for 8 consecutive days starting on day 1 post infection measured 24 hrs post last dose; assay type: functional
[16] = AUC (0 to infinity) in CD-1 mouse at 5 mg/kg, iv after 24 hrs by LC-MS/MS analysis; assay type: ADME, organism-based; design: dose 5 mg/kg, route intravenous, time infinity; settings: in vivo
[17] = target: T2, Leucine--tRNA ligase, cytoplasmic; assay: Inhibition of human N-terminal 6His-tagged cytoplasmic LeuRS expressed in Escherichia coli BL21(DE3) assessed as […] after 20 mins by liquid scintillation counting analysis
[18] = target: T3, Leucine--tRNA ligase (Mycobacterium tuberculosis (strain ATCC 25618 / H37Rv), UniProt P9WFV1); assay: Inhibition of Mycobacterium tuberculosis H37Rv N-terminal 6His-tagged LeuRS expressed in Escherichia coli BL21(DE3) assessed as L-[14C]leucine incorporation in to Escherichia coli tRNA after 20 mins by liquid scintillation counting analysis; procedure, shortened: as §1
T3 sequence (P9WFV1 whole entry): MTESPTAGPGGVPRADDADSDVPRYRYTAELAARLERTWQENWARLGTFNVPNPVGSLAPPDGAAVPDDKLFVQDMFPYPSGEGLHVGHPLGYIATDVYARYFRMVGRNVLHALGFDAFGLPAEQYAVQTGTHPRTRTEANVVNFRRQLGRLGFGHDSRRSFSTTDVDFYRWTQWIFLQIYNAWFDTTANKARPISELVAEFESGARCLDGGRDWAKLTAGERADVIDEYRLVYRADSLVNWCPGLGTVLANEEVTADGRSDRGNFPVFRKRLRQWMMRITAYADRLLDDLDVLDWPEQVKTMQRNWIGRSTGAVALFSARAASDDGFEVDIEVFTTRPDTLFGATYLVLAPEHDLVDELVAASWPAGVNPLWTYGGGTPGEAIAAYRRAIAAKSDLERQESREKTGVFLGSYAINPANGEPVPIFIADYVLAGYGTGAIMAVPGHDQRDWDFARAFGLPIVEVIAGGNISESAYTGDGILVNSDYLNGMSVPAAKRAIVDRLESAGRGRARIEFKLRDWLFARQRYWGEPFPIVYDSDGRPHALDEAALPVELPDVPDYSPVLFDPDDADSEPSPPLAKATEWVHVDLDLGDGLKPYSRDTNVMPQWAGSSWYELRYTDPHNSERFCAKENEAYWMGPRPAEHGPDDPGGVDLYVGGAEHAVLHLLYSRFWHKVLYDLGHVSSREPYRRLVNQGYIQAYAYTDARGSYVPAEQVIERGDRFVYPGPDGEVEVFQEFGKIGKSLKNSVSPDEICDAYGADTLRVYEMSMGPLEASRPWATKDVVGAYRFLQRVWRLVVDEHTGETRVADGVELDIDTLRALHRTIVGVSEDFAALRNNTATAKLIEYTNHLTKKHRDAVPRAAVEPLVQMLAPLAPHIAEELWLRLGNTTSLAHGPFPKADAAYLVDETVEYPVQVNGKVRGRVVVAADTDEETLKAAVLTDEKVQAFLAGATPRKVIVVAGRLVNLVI

[19] = system: Mycobacterium tuberculosis; assay: Antimicrobial activity against Mycobacterium tuberculosis H37Rv infected in C57BL/6J mouse assessed as bacterial load in lungs at 100 mg/kg qd administered for 8 consecutive weeks starting from 6 weeks post infection measured 24 hrs post last dose (reference value: 6.4 +/- 0.3 log10CFU); assay type: functional
Procedure, shortened: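 C57BL/6J mice infected intratracheally with ~10² CFU M. tuberculosis H37Rv. Dosed QD, 7 days/week, for 8 weeks starting 6 weeks post-infection; killed ≥24 h after last dose. Lung homogenates plated on 7H11/10% OADC for 21 days at 37 °C. n = 3 per dose group, 7 for controls; mean (SD); ANOVA with Dunnett's test versus 14-week untreated.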

[20] = system: Mus musculus; assay: Dose normalized AUC (0 to infinity) in C57BL/6 mouse at 30 mg/kg, iv administered as single dose measured up to 24 hrs by LC-MS/MS analysis; assay type: ADME, organism-based; settings: in vivo
[21] = system: Mus musculus; assay: Dose normalized AUC (0 to 24 hrs) in C57BL/6 mouse at 30 mg/kg administered as single dose via oral gavage by LC-MS/MS analysis; assay type: ADME, organism-based; settings: in vivo
[22] = AUC (0 to infinity) in C57BL/6 mouse at 30 mg/kg, iv administered as single dose measured up to 24 hrs by LC-MS/MS analysis; assay type: ADME, organism-based; design: dose 30 mg/kg, time infinity, route intravenous; settings: in vivo
[23] = Half life in C57BL/6 mouse at 30 mg/kg, iv administered as single dose measured up to 24 hrs by LC-MS/MS analysis; assay type: ADME, organism-based; settings: in vivo
[24] = Tmax in C57BL/6 mouse at 30 mg/kg administered as single dose via oral gavage measured up to 24 hrs by LC-MS/MS analysis; assay type: ADME, organism-based; settings: in vivo
Procedure, shortened: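 C57BL/6 female mice (18−20 g) got one oral gavage dose of 30 mg/kg in 1% methylcellulose. Peripheral whole blood was sampled from 15 min to 24 h postdose, n = 3 mice per time point, and drug concentrations were measured in blood.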

[25] = Clearance in C57BL/6 mouse at 30 mg/kg, iv administered as single dose measured up to 24 hrs by LC-MS/MS analysis; assay type: ADME, organism-based; settings: in vivo
[26] = Oral bioavailability in C57BL/6 mouse at 30 mg/kg administered as single dose via gavage measured up to 24 hrs by LC-MS/MS analysis; assay type: ADME, organism-based; settings: in vivo
[27] = Volume of distribution at steady state in C57BL/6 mouse at 30 mg/kg, iv administered as single dose measured up to 24 hrs by LC-MS/MS analysis; assay type: ADME, organism-based; settings: in vivo, read-out: Vdss
Procedure, shortened: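 C57BL/6 female mice (18−20 g) got one intravenous dose in saline. Whole blood (15 μL) was taken by lateral tail-vein puncture from each of 3 mice at 5, 15 and 30 min and at 1, 2, 4, 8 and 24 h postdose, and drug concentrations were measured in peripheral blood.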

[28] = AUC (0 to 24 hrs) in C57BL/6 mouse at 30 mg/kg administered as single dose via oral gavage by LC-MS/MS analysis; assay type: ADME, organism-based; design: time < 24 hr, dose 30 mg/kg, route oral; settings: in vivo
[29] = Cmax in C57BL/6 mouse at 30 mg/kg administered as single dose via oral gavage measured up to 24 hrs by LC-MS/MS analysis; assay type: ADME, organism-based; design: dose 30 mg/kg, route oral; settings: in vivo

T2 sequence (Q9P2J5 whole entry): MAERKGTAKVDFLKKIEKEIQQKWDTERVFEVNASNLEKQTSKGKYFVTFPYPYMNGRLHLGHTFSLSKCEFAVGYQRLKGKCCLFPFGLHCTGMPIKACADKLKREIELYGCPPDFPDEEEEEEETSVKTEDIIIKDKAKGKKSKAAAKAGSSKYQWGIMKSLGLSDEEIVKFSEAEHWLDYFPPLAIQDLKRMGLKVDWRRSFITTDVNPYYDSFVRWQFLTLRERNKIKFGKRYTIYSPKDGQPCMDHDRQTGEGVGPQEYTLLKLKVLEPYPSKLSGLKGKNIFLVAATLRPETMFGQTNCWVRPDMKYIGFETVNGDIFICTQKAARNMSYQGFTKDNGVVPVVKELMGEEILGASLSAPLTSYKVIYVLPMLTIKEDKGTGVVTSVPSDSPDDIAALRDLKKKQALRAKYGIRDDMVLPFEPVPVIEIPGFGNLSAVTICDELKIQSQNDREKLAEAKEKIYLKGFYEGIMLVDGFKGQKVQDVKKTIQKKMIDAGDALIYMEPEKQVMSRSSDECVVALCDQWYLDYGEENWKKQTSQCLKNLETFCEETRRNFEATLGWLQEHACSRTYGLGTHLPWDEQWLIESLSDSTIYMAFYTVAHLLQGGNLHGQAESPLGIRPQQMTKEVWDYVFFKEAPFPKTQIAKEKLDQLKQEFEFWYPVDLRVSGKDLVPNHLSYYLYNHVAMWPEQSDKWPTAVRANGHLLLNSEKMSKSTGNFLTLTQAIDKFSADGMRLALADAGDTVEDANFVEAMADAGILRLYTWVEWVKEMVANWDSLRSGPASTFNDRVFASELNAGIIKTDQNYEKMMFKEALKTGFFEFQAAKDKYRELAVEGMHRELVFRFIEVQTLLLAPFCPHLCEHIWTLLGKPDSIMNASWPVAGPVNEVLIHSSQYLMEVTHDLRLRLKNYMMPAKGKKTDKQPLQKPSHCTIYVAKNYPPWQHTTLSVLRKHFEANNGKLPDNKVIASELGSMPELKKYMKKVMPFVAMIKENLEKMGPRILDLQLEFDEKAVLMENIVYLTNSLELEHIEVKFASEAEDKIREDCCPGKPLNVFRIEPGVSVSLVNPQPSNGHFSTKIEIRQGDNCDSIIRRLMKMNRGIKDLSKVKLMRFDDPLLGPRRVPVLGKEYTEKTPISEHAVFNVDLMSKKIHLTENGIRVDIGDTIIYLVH

SMILES	IC50 [1]	MIC [3]	selectivity ratio [4]	EC50 [10]	EC50 [11]	ED99 [15]	IC50 [17]	IC50 [18]	other results
COc1ccc(Br)c2c1B(O)O[C@@H]2CN.Cl	> 300 µM	0.1 µM	970	74.5 µM	97 µM	3.8 mg/kg	> 300 µM	0.074 µM	Vd [2]: 2.5 L/kg; half-life [5]: 2.4 h; AUC(0-t) at 24 h [6]: 4210 ng·h/mL; AUC/dose [7]: 1.17 µg·h/mL/mg/kg; Tmax [8]: 0.25 h; Cmax [9]: 980 ng/mL; clearance [12]: 14.2 mL/min/kg; AUC/dose [13]: 0.84 µg·h/mL; bioavailability [14]: 72%; AUC(0-inf) [16]: 5840 ng·h/mL
CC(=O)NC[C@H]1CN(c2ccc(N3CCOCC3)c(F)c2)C(=O)O1 [LINEZOLID]									Activity [19]: 3.9 log10CFU
NC[C@H]1OB(O)c2c(OCCO)ccc(Br)c21	> 300 µM	0.08 µM (≈ 0.0242 µg/mL)	1450	292 µM	116 µM		118 µM	0.12 µM	
Cl.NC[C@H]1OB(O)c2c3c(cc(Cl)c21)OCCO3		0.08 µM	1040	69.5 µM	82.8 µM	70 mg/kg	96.6 µM	0.046 µM	AUC/dose [20]: 2.54 µg·h/mL/mg/kg; AUC/dose [21]: 1.26 µg·h/mL; AUC(0-inf) [22]: 76300 ng·h/mL; half-life [23]: 2.9 h; Tmax [24]: 1 h; clearance [25]: 6.6 mL/min/kg; bioavailability [26]: 50%; Vd [27]: 1.5 L/kg; AUC(0-t) at 24 h [28]: 37700 ng·h/mL; Cmax [29]: 6210 ng/mL
